Activity calls are given as the source filed them. The calls are words filed in the database; no cut-off is given here.
Legend:
[1] = Chemical stability assessed as degradation after 24 hrs by LC/MS/MS analysis; assay type: physicochemical
Method in brief: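 Compound held 24 h at 37 °C in RPMI 1640 culture medium, the medium used for the MCF7 uptake work; remaining amount sampled at 0, 12 and 24 h as % of starting level; three runs.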

RAW264.7 [2] = assay: Inhibition of LPS-induced iNOS expression in mouse RAW264.7 cells at 34 uM treated 15 mins before LPS challenge measured after 18 hrs by Western blotting; assay type: functional, cell-based
Method in brief: (§1)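 RAW 264.7 cells pretreated 15 min with compound (34 μM), then LPS 1 μg/mL for 18 h. Lysates (30 μg protein) run on 8% SDS-PAGE and transferred to PVDF. Blocked in 5% milk/TBST, probed for iNOS and COX-2 with HRP secondary, ECL detection, β-actin internal control. Band density relative to LPS-treated control; duplicate experiments.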

HL-60 = assay: Cell cycle arrest in human HL60 cells assessed as accumulation at sub-G1 phase at 34 uM after 24 hrs by flow cytometry; assay type: functional
Method in brief: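 HL-60 cells (2 × 10⁵/well) exposed to samples for 24 h, then stained with NIM-DAPI nuclear isolation medium. Read by flow cytometry under UV excitation; percentage of cells in subG₁ taken from the DNA histogram.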

[3] = molecular target: T1, Prostaglandin G/H synthase 2 (Homo sapiens, UniProt P35354); assay: Inhibition of human recombinant COX2 assessed as PGE2 production after 10 mins by ELISA
T1 sequence (P35354 whole entry): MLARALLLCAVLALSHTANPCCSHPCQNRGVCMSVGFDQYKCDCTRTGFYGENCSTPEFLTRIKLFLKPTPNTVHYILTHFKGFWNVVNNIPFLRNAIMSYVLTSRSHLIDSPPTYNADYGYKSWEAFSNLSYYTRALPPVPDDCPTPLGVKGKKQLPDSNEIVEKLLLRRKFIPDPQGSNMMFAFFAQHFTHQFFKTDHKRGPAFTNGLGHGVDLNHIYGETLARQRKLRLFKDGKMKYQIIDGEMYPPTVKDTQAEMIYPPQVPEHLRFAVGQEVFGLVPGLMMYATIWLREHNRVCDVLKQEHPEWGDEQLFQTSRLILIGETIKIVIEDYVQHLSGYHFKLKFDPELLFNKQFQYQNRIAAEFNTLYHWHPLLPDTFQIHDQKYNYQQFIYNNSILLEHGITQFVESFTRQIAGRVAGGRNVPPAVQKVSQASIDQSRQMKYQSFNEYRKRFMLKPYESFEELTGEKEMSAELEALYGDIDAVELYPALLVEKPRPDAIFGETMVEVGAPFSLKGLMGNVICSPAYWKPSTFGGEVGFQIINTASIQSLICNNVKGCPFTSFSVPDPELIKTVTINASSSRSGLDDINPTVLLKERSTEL

[4] = molecular target: T2, Prostaglandin G/H synthase 1 (Ovis aries, UniProt P05979); assay: Inhibition of sheep seminal vesicles COX1 assessed as PGE2 production after 10 mins by ELISA
T2 sequence (P05979 whole entry): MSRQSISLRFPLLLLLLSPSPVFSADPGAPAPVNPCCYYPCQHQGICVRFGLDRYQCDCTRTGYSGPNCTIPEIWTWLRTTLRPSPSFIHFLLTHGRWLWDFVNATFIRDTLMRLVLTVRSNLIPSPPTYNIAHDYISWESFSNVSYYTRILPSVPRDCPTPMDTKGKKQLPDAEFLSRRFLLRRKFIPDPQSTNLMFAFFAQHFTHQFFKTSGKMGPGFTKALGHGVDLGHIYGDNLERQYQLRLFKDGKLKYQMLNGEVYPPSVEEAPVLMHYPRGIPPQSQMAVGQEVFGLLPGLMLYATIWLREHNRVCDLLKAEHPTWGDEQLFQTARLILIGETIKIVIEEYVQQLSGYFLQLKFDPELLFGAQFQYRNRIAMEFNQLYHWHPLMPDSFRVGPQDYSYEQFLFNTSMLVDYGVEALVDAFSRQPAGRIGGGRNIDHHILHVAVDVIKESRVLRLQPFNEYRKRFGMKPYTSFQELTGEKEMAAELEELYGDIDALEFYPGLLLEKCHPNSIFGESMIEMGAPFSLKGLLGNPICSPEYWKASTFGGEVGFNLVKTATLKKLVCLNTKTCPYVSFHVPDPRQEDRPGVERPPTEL
Method in brief: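 Sheep seminal vesicle COX-1; reaction started with arachidonic acid, 10 min at room temperature, stopped with 27.8 μM indomethacin. PGE₂ quantified by competitive ELISA (PGE₂-acetylcholinesterase tracer, Ellman's reagent, 412 nm) against a PGE₂ standard curve. Result as % of solvent control; IC₅₀ from dose-response curves.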

[5] = Inhibition of TNF-alpha-induced NF-kappaB activity expressed in HEK293 cells after 48 hrs by luciferase reporter gene assay; assay type: cell-based; conditions: HEK293, 48 h
Aromatase = molecular target: T3, Aromatase (Homo sapiens, UniProt P11511); conditions: read-out: INH
T3 sequence (P11511 whole entry): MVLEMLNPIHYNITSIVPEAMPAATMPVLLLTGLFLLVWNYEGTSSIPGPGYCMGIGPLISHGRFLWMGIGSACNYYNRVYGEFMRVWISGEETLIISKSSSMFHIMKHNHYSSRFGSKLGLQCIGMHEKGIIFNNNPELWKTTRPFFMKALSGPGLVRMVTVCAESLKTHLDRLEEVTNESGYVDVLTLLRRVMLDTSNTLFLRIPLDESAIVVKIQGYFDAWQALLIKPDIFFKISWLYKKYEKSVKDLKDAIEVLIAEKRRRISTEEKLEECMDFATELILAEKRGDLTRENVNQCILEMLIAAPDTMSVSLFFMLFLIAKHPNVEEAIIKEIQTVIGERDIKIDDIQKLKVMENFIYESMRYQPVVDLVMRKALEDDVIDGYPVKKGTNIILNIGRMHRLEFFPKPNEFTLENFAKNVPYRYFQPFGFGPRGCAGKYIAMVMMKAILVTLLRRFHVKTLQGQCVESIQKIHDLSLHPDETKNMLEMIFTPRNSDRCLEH

[6] = molecular target: NAD(P)H dehydrogenase [quinone] 1 (Mus musculus) (UniProt Q64669); assay: Induction of quinone reductase 1 in mouse Hepa 1c1c7 cells assessed as drug level required to double enzyme activity by MTT assay
Sequence of NAD(P)H dehydrogenase [quinone] 1 (Mus musculus) (Q64669 whole entry): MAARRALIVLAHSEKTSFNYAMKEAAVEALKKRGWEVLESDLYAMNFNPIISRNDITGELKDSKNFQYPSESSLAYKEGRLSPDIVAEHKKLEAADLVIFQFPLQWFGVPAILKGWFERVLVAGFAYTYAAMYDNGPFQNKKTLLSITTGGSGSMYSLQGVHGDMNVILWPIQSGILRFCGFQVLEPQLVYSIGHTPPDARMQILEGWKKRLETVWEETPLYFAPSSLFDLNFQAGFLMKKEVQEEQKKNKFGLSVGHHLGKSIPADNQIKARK

RAW264.7 [7] = assay: Inhibition of LPS-induced COX2 expression in mouse RAW264.7 cells at 34 uM treated 15 mins before LPS challenge measured after 18 hrs by Western blotting relative to control; assay type: functional; method in brief: as §1
MCF7 = assay: Cellular uptake in human MCF7 cells assessed per millions cells at 50 uM after 24 hrs by LC/MS/MS analysis; assay type: ADME, cell-based; conditions: mcf7, 24 h
[8] = Antioxidant activity assessed as DPPH scavenging activity after 30 mins; assay type: functional

O=S(=O)([O-])Oc1ccc(/C=C/c2cc(O)cc(O)c2)cc1.[K+]
Stability [1]: Stable
inhibition (RAW264.7 [2]): Active
Activity (HL-60): 2.22%
IC50 [3]: 8.95 µM
IC50 [4]: 5.55 µM
IC50 [5]: 18.2 µM
inhibition at 34 µM (Aromatase): 30.4%
CD [6]: > 6.9 µM

O=S(=O)([O-])Oc1ccc(/C=C/c2cc(OS(=O)(=O)[O-])cc(OS(=O)(=O)[O-])c2)cc1.[K+].[K+].[K+]
fold change (FC) (RAW264.7 [7]): 0.69
inhibition at 34 µM (Aromatase): 28.5%
CD [6]: > 11.7 µM

O=S(=O)([O-])Oc1cc(/C=C/c2ccc(O)cc2)cc(OS(=O)(=O)[O-])c1.[K+].[K+]
fold change (FC) (RAW264.7 [7]): 0.76
Drug uptake (MCF7): Active
inhibition at 34 µM (Aromatase): 20.5%
CD [6]: > 10.1 µM

O=S(=O)([O-])Oc1cc(O)cc(/C=C/c2ccc(O)cc2)c1.[K+]
inhibition (RAW264.7 [2]): Active
IC50 [8]: 219 µM
IC50 [3]: 7.53 µM
IC50 [4]: 3.6 µM
inhibition at 34 µM (Aromatase): 28.2%
CD [6]: 2.6 µM

Source: ChEMBL document CHEMBL1177719 (J Med Chem, 2010)
